# Assay outcomes from PubChem BioAssay.
# In the library only some 4.8% were active in any assay of this set; here they are far more common.
# FLuc inh counter – counter-screen for luciferase assay inhibitors: firefly luciferase inhibition; ATPLite firefly luciferase biochemical luminescence, 10 min; inhibition, % at 10 µM; 200,000 compounds, 1.5% hits; AID 1006;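 active = inhibition above about 50% when tested at 10 µM, limit read from the data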
# Target sequence (P08659 whole entry, looked up): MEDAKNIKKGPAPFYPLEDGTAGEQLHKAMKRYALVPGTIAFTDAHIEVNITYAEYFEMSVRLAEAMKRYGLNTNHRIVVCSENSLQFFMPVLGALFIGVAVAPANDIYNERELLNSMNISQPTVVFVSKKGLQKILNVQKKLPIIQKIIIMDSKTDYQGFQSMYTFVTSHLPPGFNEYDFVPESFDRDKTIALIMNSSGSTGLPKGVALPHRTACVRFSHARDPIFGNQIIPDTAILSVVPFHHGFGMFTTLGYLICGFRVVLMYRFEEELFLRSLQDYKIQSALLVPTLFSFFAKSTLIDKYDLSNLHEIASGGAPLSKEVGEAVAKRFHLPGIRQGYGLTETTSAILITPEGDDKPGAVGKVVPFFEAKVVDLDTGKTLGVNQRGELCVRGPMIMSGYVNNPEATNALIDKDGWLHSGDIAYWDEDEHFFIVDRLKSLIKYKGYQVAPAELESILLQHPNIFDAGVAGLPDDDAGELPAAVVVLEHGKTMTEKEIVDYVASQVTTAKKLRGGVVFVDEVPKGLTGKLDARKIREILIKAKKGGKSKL
# FLuc stim CS – affects firefly luciferase, flagging false hits in luciferase stimulation screens; ATPlite luciferase biochemical, luminescence, 10 min; 0 = ATP-free wells, 1 = DMSO control; activation factor at 10 µM; 200,000 tested, under 10 active;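 active = luciferase activation factor, scaled between plate controls, of at least 2 with compound at 10 µM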
#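 System: Luciferase/luciferin detection reagent, cell-free biochemical luciferase assay | Medium: PBS buffer for ATP | Dosing: Test compounds dosed from 2 mM stocks in 100% DMSO | Timing: 10 min at ambient temperature | Signal: Luminescence measurement of luciferase light output | Evaluation: Luciferase activation, seen as luminescence increase over controls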
# APP 5'UTR act – APP 5'UTR luciferase reporter activation; SH-SY5Y APP 5'UTR luciferase reporter, luminescence; zero percent = DMSO vehicle wells; activation, % at 2 µM; 190,000 compounds, 1% hits;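 active = activation above a set limit, based on mean plus 3 SD of controls, cut at about 140% in these data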
# STAT1 activator – STAT1 signaling activation | NIH 3T3 STAT1-luciferase reporter, IFN-gamma, luminescence; 100% = IFN-gamma alone, no compound | activation (% of control), % at 5.5 µM | 200,000 compounds, 2.6% hits | AID 932;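 active = activation above the screen-wide mean activation plus 3 SD, cut at about 130% in these data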;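 note: raw ratio to IFN-gamma control signal so 100% means no change and 0% no light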
# NF-kB neuron act – compounds increasing NF-kB expression in human neuronal cells | NF-kB reporter expression; hits give high values | fold change at 12.5 µM | AID 1239 | 190,000 compounds, 1.6% hits; in the data active = fold change above about 3.3
# APP 5UTR inh – APP translation inhibition; SH-SY5Y APP 5'UTR-luciferase reporter, luminescence; inhibition, % at 2 µM; 190,000 compounds, 0.82% hits;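 active = inhibition above a set limit, derived from the sample mean plus 3 SD, cut at about 45% in these data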
# The depositor's hits bear a star; · = no result given.
SMILES,FLuc inh counter,FLuc stim CS,APP 5'UTR act,STAT1 activator,NF-kB neuron act,APP 5UTR inh
COc1cc(/C=N/N=C2/C(=O)Nc3ccccc32)ccc1O,94*,0.1,-6,96,1.4,6
CCOC(=O)c1c(C)n(-c2ccc(C)cc2)c2c(C(C(C)=O)C(=O)O)c(Br)c(O)c(O)c12 (configuration not stated),0,1,-5,102,0.71,6
c1ccc(Nc2ccccc2Nc2ccccn2)nc1,-8,1.1,27,95,1.4,-27
COc1ccc(/C(N)=N/OC(=O)c2ccco2)cc1OC,6,0.9,80,149*,2.9,-80
COc1ccc(-c2cc3nc(C)cc(NCCO)n3n2)cc1,23,0.8,-3,105,1.9,3
CC(C)(C)C(=O)Nc1ccccc1C(=O)OCC(=O)c1ccc2c(c1)OCCO2,22,0.8,24,97,0.67,-24
Cc1cccc(/C(N)=N/OC(=O)CCC2CCCCC2)c1,54*,0.5,23,112,1.3,-23
c1ccc(-c2nnc(NC3=NCCC3)o2)cc1,66*,0.3,122,116,0.97,-122
CCOC(=O)c1c(Cc2cccc(Cl)c2)c[nH]c1C,-3,1,11,91,1,-11
Cc1cnc(C(=O)Nc2cccc3cccnc23)cn1,0,1,-74,104,1.1,74*
COC(=O)c1sc(NC(=S)NC(=O)c2ccccc2)nc1C,63*,0.4,84,110,1,-84
O=C(Cc1coc2ccc3ccccc3c12)N1CCc2ccccc21,-2,1,11,94,1,-11
Cc1ccc(C(=O)N/C(=C\c2cccs2)C(=O)NCCCn2ccnc2)cc1C,-3,1,-6,105,1,6
COc1ccc(CCNC(=O)C2CCN(c3ccc(N4CCOCC4)nn3)CC2)c(OC)c1,-4,1,3,97,1.2,-3
O=C(N/N=C/c1sc(=O)n(-c2ccccc2)c1Cl)c1ccccc1,67*,0.3,89,147*,1,-89
Cc1cc(/C=C\c2nc(O)c([N+](=O)[O-])c(=O)[nH]2)c(C)n1-c1ccccc1,44,0.6,-3,102,1.3,2
COc1cc(-c2cc(C(=O)N3CCN(c4ccccn4)CC3)c3ccccc3n2)cc(OC)c1OC,·,·,-2,79,0.35,2
CCc1ccc(NC(=S)Nc2cccc(OC)c2)cc1,-1,1,28,103,1.3,-28
C=CCn1nc([N+](=O)[O-])nc1Sc1cccc2cccnc12,-1,1,-44,108,3.5*,44
CCOC(=O)/C=C/S(=O)(=O)c1ccc(NC(C)=O)cc1,-6,1.1,-73,93,1.2,74*
COC(=O)c1cc(NC(=O)Nc2ccccc2)ccc1Cl,15,0.8,15,112,1.6,-15
O=c1oc(-c2ccco2)nc2sc3c(c12)CCCC3,79*,0.2,16,95,1.9,-16
Cc1ccc(N2C(=O)c3ccc(N)cc3C2=O)cc1C,19,0.8,34,141*,3.7*,-34
COC(=O)c1cc(OC)c(OC)cc1NC(=O)c1c(C)noc1C,·,·,-5,106,·,5
COc1ccc(-c2ccc(-c3nnn(CC(=O)N4CCOCC4)n3)cc2)cc1,74*,0.3,37,114,2.2,-37
SMILES,FLuc inh counter,FLuc stim CS,APP 5'UTR act,STAT1 activator,NF-kB neuron act,APP 5UTR inh
COc1ccc(-c2[nH]ncc2-c2ccc3c(c2)OCCO3)c(O)c1,-7,1.1,-20,83,0.55,20
COc1ccc(-c2cc3nnc(-c4ccccc4)nc3s2)cc1,24,0.8,28,135*,1.1,-28
CC1CCCCN1C(=O)c1cc(-c2ccc(Cl)c(Cl)c2)on1 (configuration not stated),-1,1,69,133*,2.1,-68
Cc1ccc(Nc2c(-c3ccccn3)nc3cccc(C)n23)cc1,-4,1,-67,110,0.53,68*
Cc1ccc(C(=O)O/N=C(\N)c2cccnc2)cc1[N+](=O)[O-],75*,0.3,47,128,1.8,-47
COc1ccc(OC(=O)c2ccc(Cl)cc2)c(C(C)=O)c1,0,1,34,99,1.3,-34
COC(=O)C1=C(C)N(Cc2ccco2)C(=O)N[C@H]1c1ccc(Br)cc1,-1,1,-8,100,1,8
Cn1c(NNC(=O)CCC2CCCCC2)cc(=O)n(C)c1=O,-3,1,-10,106,1.1,10
CSc1ccc(C2c3[nH]c4ccccc4c3CCN2C(=O)c2cc(C)n(C)n2)cc1 (configuration not stated),-3,1,72,132*,2.6,-72
CCOc1ccc(NC(=O)c2nccnc2CO)cc1,63*,0.4,61,144*,3.2,-61
Cn1c2ccccc2c2cc(C(=O)NNC(=O)CCl)sc21,-8,1.1,7,133*,2,-7
O=C(Nc1nc2ccccc2[nH]1)C1CCCO1 (configuration not stated),-4,1,30,106,1.8,-30
C=CCn1c(C)cc(C(=O)CN2NS(=O)(=O)c3ccccc3C2=O)c1C,55*,0.4,-85,143*,1.2,85*
CCOc1ccc(NC(=S)Nc2cc(C)[nH]n2)cc1,4,1,15,132*,·,-15
CCC(C)(C)NC(=O)CCCSc1nc2ccccc2s1,22,0.8,20,119,1.3,-20
CC(C)C(=O)N1CCN(c2ccc(NC(=O)c3ccc(Br)o3)cc2)CC1,-4,1,17,97,1,-17
NC(=O)c1ccccc1NC(=O)/C=C/c1ccccc1,82*,0.2,104,129*,3.6*,-104
Cc1ccc(-n2ncc3c(=O)n(CC(=O)N4CCN(c5ccccc5)CC4)cnc32)cc1C,0,1,22,100,1.2,-22
CN1C2C=C3C(C#N)=C(N)C(C#N)(C#N)[C@@H](c4cccc(F)c4)[C@@H]3C1CC2 (some centres not stated),-9,1.1,-2,103,0.97,2
COc1ccc2oc3ccc(OC)cc3c(=O)c2c1,42,0.6,67,144*,3.1,-66
O=C(OC1CCN(c2ncc(C(F)(F)F)cc2Cl)CC1)c1ccc(Cl)cc1,-6,1.1,·,102,1.2,·
Clc1ccc2c(c1)[C@H]1OCC[C@H]1[C@@H](c1ccco1)N2,59*,0.4,17,104,1.8,-17
C/C(=C\C(=O)Nc1nccs1)c1ccccc1,43,0.6,50,144*,2.6,-50
Cc1cccc(NC(=O)c2ccc(N3CCCCC3)c([N+](=O)[O-])c2)n1,37,0.6,159*,144*,5.2*,-159
Cc1ccnn1CC(=O)N/N=C/c1ccc2c(c1)OCO2,2,1,21,114,1.2,-21
O=C1NN(c2ccccc2)C(=O)/C1=C/c1coc2ccccc2c1=O,-4,1,47,146*,0.76,-47
CCN(CC(=O)Nc1c(C(=O)OC)[nH]c2ccc(C)cc12)c1ccc2c(c1)OCO2,0,1,-16,98,0.46,16
